Drawing on ChEMBL document CHEMBL4351014, “Bis(het)aryl-1,2,3-triazole quinuclidines as α7 nicotinic acetylcholine receptor ligands: Synthesis, structure affinity relationships, agonism activity, [18F]-radiolabeling and PET study in rats” (Eur J Med Chem, 2019), this text covers Ki, Activity and cytotoxicity for 38 compounds.

Calls of active or inactive are those of the source. The calls are words filed in the database; no cut-off is given here.

Data set [1] has as its target Neuronal acetylcholine receptor subunit alpha-7 (Rattus norvegicus, UniProt Q05941). Nature of the data set: Displacement of [125I]-alpha-bungarotoxin from alpha7 nAChR in Wistar rat brain membrane incubated for 3 hrs by gamma counting analysis. It counts as cell membranes. The method, boiled down: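 Frontal cortex membranes from male Wistar rats (2 rats per experiment), homogenised in pH 7.4 HEPES buffer and spun at 45,000×g. 25 μg protein incubated with 2 nM [125I]α-bungarotoxin and 10^-10 to 10^-6 M competitor in pH 7.4 Tris-HCl with Ca/Mg for 3 h at 22 °C. Nonspecific binding defined with 1 μM α-bungarotoxin. Filtered on PEI-soaked GF/C, gamma counted. IC50 read graphically, converted to Ki.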
A general note: Loss of bound radioactivity is the signal in a displacement assay; it reports binding, not function.

In data set [2] the target is Neuronal acetylcholine receptor subunit alpha-7 (Homo sapiens) (UniProt P36544). Nature of the data set: Agonist activity at alpha7 nAChR in human SH-SY5Y cells assessed as release of intracellular calcium at 130 nM preincubated for 20 mins with alpha7 nAChR antagonist alpha-bungarotoxin and for 1 min with alpha7 nAChR PAM PNU120596 prior to compound addition by Fluo-3 AM staining-based fluorescence spectral scanning multimode reader analysis. It counts as cell-based. The method, boiled down: (§1)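 Differentiated SH-SY5Y cells loaded with fluo-3 AM as above, then preincubated 20 min at r.t. in Tyrode's solution with 100 nM α-bungarotoxin. PNU-120596 added 1 min before test agent or 3 mM choline. Fluorescence read at Ex 506/Em 526 nm, response expressed as % of (Fmax−Fmin) from 0.3% Triton X-100 then 100 mM MnCl2. 5 experiments in duplicate, mean ± SEM.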
Neuronal acetylcholine receptor subunit alpha-7 (Homo sapiens), sequence (P36544 whole entry): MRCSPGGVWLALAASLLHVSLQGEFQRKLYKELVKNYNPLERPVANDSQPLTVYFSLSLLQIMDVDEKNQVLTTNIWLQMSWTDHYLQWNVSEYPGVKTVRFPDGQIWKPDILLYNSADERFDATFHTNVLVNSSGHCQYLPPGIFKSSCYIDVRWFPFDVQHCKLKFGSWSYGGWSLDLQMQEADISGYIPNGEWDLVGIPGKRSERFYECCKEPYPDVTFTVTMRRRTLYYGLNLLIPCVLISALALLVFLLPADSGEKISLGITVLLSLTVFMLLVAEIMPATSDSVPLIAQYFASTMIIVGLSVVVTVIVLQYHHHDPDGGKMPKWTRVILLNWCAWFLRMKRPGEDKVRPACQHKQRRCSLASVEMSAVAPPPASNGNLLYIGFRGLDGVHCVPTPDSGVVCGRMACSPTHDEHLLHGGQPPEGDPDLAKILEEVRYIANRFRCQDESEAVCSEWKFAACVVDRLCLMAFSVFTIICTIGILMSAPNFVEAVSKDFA

For data set [3], the target named is T1, 5-hydroxytryptamine receptor 3A (Homo sapiens, UniProt P46098).
T1 sequence (P46098 whole entry): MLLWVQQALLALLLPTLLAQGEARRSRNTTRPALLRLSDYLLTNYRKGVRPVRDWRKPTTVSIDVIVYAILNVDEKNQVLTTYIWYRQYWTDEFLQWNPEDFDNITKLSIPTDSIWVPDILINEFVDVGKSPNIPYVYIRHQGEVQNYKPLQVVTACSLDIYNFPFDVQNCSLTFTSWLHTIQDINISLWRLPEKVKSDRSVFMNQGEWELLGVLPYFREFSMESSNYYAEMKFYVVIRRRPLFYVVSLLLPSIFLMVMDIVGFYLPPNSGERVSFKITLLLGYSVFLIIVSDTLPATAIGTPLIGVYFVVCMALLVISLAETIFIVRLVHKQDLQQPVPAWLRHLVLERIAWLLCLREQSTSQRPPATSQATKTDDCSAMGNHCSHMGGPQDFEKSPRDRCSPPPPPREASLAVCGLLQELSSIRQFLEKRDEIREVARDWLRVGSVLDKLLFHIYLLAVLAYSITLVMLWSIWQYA
The experiment in a line: Displacement of [3H]BRL 43694 from human 5HT3R by radioligand displacement assay.

The target of data set [4] is Neuronal acetylcholine receptor subunit alpha-7 (Homo sapiens) (UniProt P36544). The experiment in a line: Agonist activity at alpha7 nAChR in human SH-SY5Y cells assessed as increase in intracellular calcium release at 130 nM preincubated for 1 min with alpha7 nAchR PAM PNU120596 prior to compound addition by Fluo-3 AM staining-based fluorescence spectral scanning multimode reader analysis. It counts as cell-based. Put shortly: (§2)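 SH-SY5Y (ATCC) grown in MEM/F12 1:1 with 10% heat-inactivated FBS, differentiated with 10 μM retinoic acid for 7 days. Cells loaded with 10 μM fluo-3 AM plus 0.02% Pluronic F127 for 1 h at r.t. in the dark, then preincubated 20 min at r.t. in Tyrode's solution with vehicle. PNU-120596 added in the last minute. Fluorescence read at Ex 506/Em 526 nm, normalised to Triton (Fmax) and MnCl2 (Fmin). 5 experiments in duplicate, mean ± SEM.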

Data set [5] has as its target Neuronal acetylcholine receptor; alpha4/beta2 (Homo sapiens, UniProt P17787+P43681). Nature of the data set: Displacement of [3H]cytisine from human recombinant alpha4beta2 nAChR incubated for 120 mins by radiometric scintillation analysis. It counts as protein-complex assay.
Data set [6] relates to SH-SY5Y. The experiment in a line: Cytotoxicity against human SH-SY5Y cells assessed as cell viability at 0.13 to 1.3 uM incubated for 48 hrs by MTS assay. It counts as cell-based. Put shortly:
(§3)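 Retinoic acid-differentiated SH-SY5Y cells exposed for 48 h to 10, 100 and 1000 × Ki of each agent. MTS added for 3 h, absorbance read at 490 nm. Viability given as % of vehicle-treated cells. 4 independent experiments in triplicate, mean ± SEM.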
In general terms: Tetrazolium assays rely on reduction of a dye to a coloured formazan, in cell work by metabolically active cells.

Data set [7] in a line: Cytotoxicity against human SH-SY5Y cells assessed as reduction in cell viability at 13 uM incubated for 48 hrs by MTS assay relative to control. It counts as cell-based. To be noted: read-out: INH. The method, boiled down:
as §3

In data set [8] the target is Neuronal acetylcholine receptor subunit alpha-7 (Homo sapiens) (UniProt P36544). Nature of the data set: Agonist activity at alpha7 nAChR in human SH-SY5Y cells assessed as intracellular calcium release at 7 nM preincubated for 1 min with alpha7 nAchR PAM PNU120596 prior to compound addition by Fluo-3 AM staining-based fluorescence spectral scanning multimode reader analysis. It counts as cell-based. The method, boiled down: as §2
Background: Calcium assays in cells follow changes in intracellular calcium, usually with a dye or a luminescent sensor.

For data set [9] the target is unchanged. The experiment in a line: Agonist activity at alpha7 nAChR in human SH-SY5Y cells assessed as release of intracellular calcium at 3 nM preincubated for 20 mins with alpha7 nAChR antagonist alpha-bungarotoxin and for 1 min with alpha7 nAChR PAM PNU120596 prior to compound addition by Fluo-3 AM staining-based fluorescence spectral scanning multimode reader analysis. It counts as cell-based. Put shortly:
as §1

Data set [10] shares this target. The experiment in a line: Agonist activity at alpha7 nAChR in human SH-SY5Y cells assessed as increase in intracellular calcium release at 3 nM preincubated for 1 min with alpha7 nAchR PAM PNU120596 prior to compound addition by Fluo-3 AM staining-based fluorescence spectral scanning multimode reader analysis relative to choline. It counts as cell-based. Put shortly:
as §2

The subject of data set [11] is SH-SY5Y. Nature of the data set: Cytotoxicity against human SH-SY5Y cells assessed as cell viability at 0.003 to 3 uM incubated for 48 hrs by MTS assay. It counts as cell-based. Put shortly:
as §3

Data set [12] has as its target Neuronal acetylcholine receptor subunit alpha-7 (Homo sapiens) (UniProt P36544). Nature of the data set: Agonist activity at alpha7 nAChR in human SH-SY5Y cells assessed as release of intracellular calcium at 50 nM preincubated for 20 mins with alpha7 nAChR antagonist alpha-bungarotoxin and for 1 min with alpha7 nAChR PAM PNU120596 prior to compound addition by Fluo-3 AM staining-based fluorescence spectral scanning multimode reader analysis. It counts as cell-based. Put shortly: as §1

Data set [13] relates to SH-SY5Y. Nature of the data set: Cytotoxicity against human SH-SY5Y cells assessed as cell viability at 50 nM to 5 uM incubated for 48 hrs by MTS assay. It counts as cell-based. The settings on record: 0.05 µM. Put shortly:
as §3

The target of data set [14] is Neuronal acetylcholine receptor subunit alpha-7 (Homo sapiens) (UniProt P36544). Nature of the data set: Agonist activity at alpha7 nAChR in human SH-SY5Y cells assessed as increase in intracellular calcium release at 50 nM preincubated for 1 min with alpha7 nAchR PAM PNU120596 prior to compound addition by Fluo-3 AM staining-based fluorescence spectral scanning multimode reader analysis. It counts as cell-based. The method, boiled down: as §2

Neuronal acetylcholine receptor; alpha4/beta2, sequence (P17787 whole entry): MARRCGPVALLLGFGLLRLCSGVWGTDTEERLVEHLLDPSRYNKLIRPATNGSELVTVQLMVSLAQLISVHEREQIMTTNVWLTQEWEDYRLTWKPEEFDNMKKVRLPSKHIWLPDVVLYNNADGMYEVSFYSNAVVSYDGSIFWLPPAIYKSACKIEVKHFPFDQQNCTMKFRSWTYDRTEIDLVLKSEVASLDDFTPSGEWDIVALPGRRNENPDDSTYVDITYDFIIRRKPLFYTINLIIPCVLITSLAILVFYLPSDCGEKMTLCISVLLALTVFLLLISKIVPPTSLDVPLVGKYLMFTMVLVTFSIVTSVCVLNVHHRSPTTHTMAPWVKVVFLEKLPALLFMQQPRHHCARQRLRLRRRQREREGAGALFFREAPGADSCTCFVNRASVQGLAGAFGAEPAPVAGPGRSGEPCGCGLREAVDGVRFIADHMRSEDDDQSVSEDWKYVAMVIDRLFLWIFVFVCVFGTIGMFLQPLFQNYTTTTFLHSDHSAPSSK
Neuronal acetylcholine receptor; alpha4/beta2, sequence (P43681 whole entry): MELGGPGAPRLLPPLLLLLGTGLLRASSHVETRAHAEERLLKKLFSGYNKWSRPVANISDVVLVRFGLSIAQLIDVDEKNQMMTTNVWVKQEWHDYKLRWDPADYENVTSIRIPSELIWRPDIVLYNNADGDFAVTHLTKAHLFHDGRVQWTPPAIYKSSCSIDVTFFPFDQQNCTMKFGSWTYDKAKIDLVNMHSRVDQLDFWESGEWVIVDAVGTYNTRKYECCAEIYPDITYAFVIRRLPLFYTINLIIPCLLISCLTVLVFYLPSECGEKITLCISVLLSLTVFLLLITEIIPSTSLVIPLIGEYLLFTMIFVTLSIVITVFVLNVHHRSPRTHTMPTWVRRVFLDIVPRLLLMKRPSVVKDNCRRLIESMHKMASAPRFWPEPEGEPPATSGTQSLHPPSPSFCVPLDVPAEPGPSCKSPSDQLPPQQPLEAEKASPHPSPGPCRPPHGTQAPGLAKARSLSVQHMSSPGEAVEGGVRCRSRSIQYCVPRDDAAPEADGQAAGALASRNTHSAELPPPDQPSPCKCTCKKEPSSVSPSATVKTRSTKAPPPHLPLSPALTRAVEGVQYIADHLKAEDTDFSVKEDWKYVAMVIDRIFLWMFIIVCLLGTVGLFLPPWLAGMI
Neuronal acetylcholine receptor subunit alpha-7, sequence (Q05941 whole entry): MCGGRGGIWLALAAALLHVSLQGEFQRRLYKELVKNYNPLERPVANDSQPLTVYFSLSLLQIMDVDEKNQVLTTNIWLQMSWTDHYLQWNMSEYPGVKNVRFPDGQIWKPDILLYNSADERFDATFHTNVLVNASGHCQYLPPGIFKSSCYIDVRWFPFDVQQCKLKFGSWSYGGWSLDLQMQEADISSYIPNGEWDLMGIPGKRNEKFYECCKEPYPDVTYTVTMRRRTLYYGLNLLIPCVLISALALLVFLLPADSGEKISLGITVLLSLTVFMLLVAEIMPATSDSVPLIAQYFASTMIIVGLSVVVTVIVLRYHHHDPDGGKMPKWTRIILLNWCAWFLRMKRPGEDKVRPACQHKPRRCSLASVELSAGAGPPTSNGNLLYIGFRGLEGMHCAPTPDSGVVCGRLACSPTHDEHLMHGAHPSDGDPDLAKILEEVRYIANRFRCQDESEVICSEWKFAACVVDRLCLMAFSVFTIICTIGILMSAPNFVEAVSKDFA

In general, Ki refers to a measure of affinity in units of concentration, obtained from inhibition or displacement. `c1cc(-c2ccc(CN3CCOCC3)cc2)cc(-c2cn([C@H]3CN4CCC3CC4)nn2)c1`: the affinity in data set [1] corresponds to a Ki of 12.5 nM.
Same read-out and setting: with `OCc1ccc(-c2ccc(-c3cn([C@H]4CN5CCC4CC5)nn3)s2)cc1F` the figure was 12 nM; with `Fc1ccc(-c2csc(-c3cn([C@H]4CN5CCC4CC5)nn3)c2)cn1`, 31 nM.
Still for that read-out and setting: with `c1cc(CN2CCCCC2)cc(-c2ccc(-c3cn([C@H]4CN5CCC4CC5)nn3)s2)c1` the figure was 17 nM.
For the compound `Fc1ccc(-c2ccc(-c3cn([C@H]4CN5CCC4CC5)nn3)s2)cn1`, the result in [2] was inactive. Also, the results for the Ki in [3], in [5] and in [1] were 440 nM, > 1000 nM and 13 nM, respectively. The outcome in data set [4] was Active. Besides, in the data set with SH-SY5Y [6], the Activity result is on record as “Non-Toxic”. In addition, the cytotoxicity at 48 h, 13 µM in data set [7] turned out to be 15%.
As for `OCc1cccc(-c2ccc(-c3cn([C@H]4CN5CCC4CC5)nn3)s2)c1`, the outcome in data set [8] was inactive. Besides, the Ki in [1] was determined as 0.7 nM.
Regarding `OCCc1ccc(-c2ccc(-c3cn([C@H]4CN5CCC4CC5)nn3)s2)cc1`, in data set [1], the Ki came to 1.5 nM.
On the same count and under the same terms, with `c1cc2c(cc1-c1ccc(-c3cn([C@H]4CN5CCC4CC5)nn3)s1)OCCO2` the figure was 140 nM; with `FCC1CCN(Cc2ccc(-c3ccc(-c4cn([C@H]5CN6CCC5CC6)nn4)s3)cc2)CC1`, 1.4 nM; with `OCc1ccc(-c2ccc(-c3cn([C@H]4CN5CCC4CC5)nn3)cc2)s1`, 120 to 200 nM.
As for `c1cc(-c2ccc(-c3cn([C@H]4CN5CCC4CC5)nn3)s2)ccc1CN1CCCCC1`, the values for the Ki in data set [3] and in data set [5] were 560 nM and 1000 nM, respectively. The result in data set [9] was inactive. Further, the results for the Activity (in [10]; with SH-SY5Y [11]) were 80% and “Non-Toxic”, respectively.
`OCc1ccc(-c2cccc(-c3cn([C@H]4CN5CCC4CC5)nn3)c2)cc1F`: the Ki in data set [1] came out at 18 nM.
Same read-out and setting: with `NCc1ccc(-c2ccc(-c3cn([C@H]4CN5CCC4CC5)nn3)s2)cc1` the figure was 0.3 nM; with `c1ccc(-c2ccc(-c3cn([C@H]4CN5CCC4CC5)nn3)s2)cc1`, 43 nM.
Regarding `OC1CCN(Cc2ccc(-c3ccc(-c4cn([C@H]5CN6CCC5CC6)nn4)s3)cc2)CC1`, the Ki in data set [1] amounted to 0.3 nM.
Consider `c1cc(-c2ccc(CN3CCCCC3)cc2)cc(-c2cn([C@H]3CN4CCC3CC4)nn2)c1`, for which the Ki in data set [1] amounted to 3 nM.
`FCCOc1ccc(-c2ccc(-c3cn([C@H]4CN5CCC4CC5)nn3)s2)cc1`: the Ki in data set [1] stood at 340 nM.
As to `c1cc(CN2CCOCC2)cc(-c2cccc(-c3cn([C@H]4CN5CCC4CC5)nn3)c2)c1`, in [1], the Ki was 49 nM.
Compound `OCc1ccc(-c2cccc(-c3cn([C@H]4CN5CCC4CC5)nn3)c2)s1` gave a Ki in data set [1] of 0.2 nM.
In [1], `CN1CCN(Cc2ccc(-c3cccc(-c4cn([C@H]5CN6CCC5CC6)nn4)c3)cc2)CC1` gave a Ki of 1.9 nM.
Compound `FCCc1ccc(-c2ccc(-c3cn([C@H]4CN5CCC4CC5)nn3)s2)cc1` came in with a Ki in [1] of 157 nM.
Turning to `CN1CCN(Cc2cccc(-c3cccc(-c4cn([C@H]5CN6CCC5CC6)nn4)c3)c2)CC1`, in [1], affinity was put at a Ki of 39 nM.
As to `OCCOc1ccc(-c2ccc(-c3cn([C@H]4CN5CCC4CC5)nn3)s2)cc1`, the Ki in data set [1] was 1.7 nM.
Same read-out and setting: with `OCc1ccc(-c2csc(-c3cn([C@H]4CN5CCC4CC5)nn3)c2)cc1` the figure was 1.5 nM.
The same measure, in the same setting: with `c1cc2c(cc1-c1ccc(-c3cn([C@H]4CN5CCC4CC5)nn3)s1)CCO2` the figure was 60 nM; with `FCc1cccc(-c2ccc(-c3cn([C@H]4CN5CCC4CC5)nn3)s2)c1`, 42 nM; with `COC(=O)c1ccc(-c2ccc(-c3cn([C@H]4CN5CCC4CC5)nn3)s2)cc1F`, 80 to 90 nM.
Regarding `Fc1ccc(-c2ccc(-c3cn([C@H]4CN5CCC4CC5)nn3)cc2)cn1`, in data set [1], the Ki was > 1000 nM.
Regarding `FC1CCN(Cc2ccc(-c3ccc(-c4cn([C@H]5CN6CCC5CC6)nn4)s3)cc2)CC1`, in data set [1], the Ki is 2.8 nM.
In data set [1], `CN1CCN(Cc2cccc(-c3ccc(-c4cn([C@H]5CN6CCC5CC6)nn4)s3)c2)CC1` had a Ki of 16 nM.
`OCc1ccc(-c2ccc(-c3cn([C@H]4CN5CCC4CC5)nn3)cc2)cc1` registered a Ki in data set [1] of 100 to 175 nM.
In turn, `OCc1ccc(-c2ccc(-c3cn([C@H]4CN5CCC4CC5)nn3)s2)s1` gave a Ki in data set [1] of 0.8 nM.
As to `c1cc(CN2CCCCC2)cc(-c2cccc(-c3cn([C@H]4CN5CCC4CC5)nn3)c2)c1`, affinity in [1] was put at a Ki of 122 nM.
Turning to `FCc1ccc(-c2ccc(-c3cn([C@H]4CN5CCC4CC5)nn3)s2)cc1`, the Ki in data set [3] and in data set [5] was > 1000 nM in each case. In data set [12], the outcome was inactive. In the data set with SH-SY5Y [13], the Activity result is on record as “Non-Toxic”. The result in [14] was Active.
`COCOCCOc1ccc(-c2ccc(-c3cn([C@H]4CN5CCC4CC5)nn3)s2)cc1` returned a Ki in data set [1] of 140 nM.
In the case of `OCc1ccc(-c2cccc(-c3cn([C@H]4CN5CCC4CC5)nn3)c2)cc1`, the Ki in data set [1] is 7 nM.
As for `c1csc(-c2ccc(-c3cn([C@H]4CN5CCC4CC5)nn3)cc2)c1`, the Ki in [1] was 110 to 160 nM.
The same measure, in the same setting: with `c1cc(CN2CCOCC2)cc(-c2ccc(-c3cn([C@H]4CN5CCC4CC5)nn3)s2)c1` the figure was 16 nM.
